Published values pooled from the literature.
Lines come from different studies, so protocols differ.
Target: STE20/SPS1-related proline-alanine-rich protein kinase (STK39, Homo sapiens, UniProt Q9UEW8)

Compound | effect on | mode | technique | tested at | measurement | value
Cc1cc(-n2nc(Cc3cc(F)cc(C(F)(F)F)c3)nc2C)ccc1C(N)=O | cell-free assay |  | competition with immobilised ligand | 1 µM | remaining binding | 100%
Cn1cncc1C1=CN(c2ncnc3[nH]cnc23)CCS1 | enzyme activity | inhibitor | radiometric | 2 µM | inhibition | 87.3%
CC(C)(O)[C@H]1CC[C@H](Nc2ccc3ncc(-c4cccc(C(F)(F)F)c4)n3n2)CC1 | enzyme activity | inhibitor |  | 1 µM | remaining activity | 112%
CC(C)(C)c1nc(-c2cccc(NS(=O)(=O)c3c(F)cccc3F)c2F)c(-c2ccnc(N)n2)s1 | enzyme activity | inhibitor | radiometric | 1 µM | remaining activity | 81%
O=C(Nc1cnn(-c2csc(C(=O)NC3COC3)c2)c1)Nc1ccccc1Cl | enzyme activity | inhibitor |  | 5 µM | remaining activity | 87.5%
O=C1NC(=O)c2cc(Nc3ccc(F)cc3)c(Nc3ccc(F)cc3)cc21 | cell-free assay |  |  | 0.5 µM | remaining signal | 89.2%
O=C(Nc1ccc(Oc2ccc(F)cc2)cc1)N1CCc2ncccc2[C@H]1c1ccc(F)cc1 | cell-free assay |  | competition with immobilised ligand | 1 µM | remaining binding | 82%
N#CCCc1ccc2c(c1)-c1[nH]c3ccc([N+](=O)[O-])cc3c1CC(=O)N2 | cell-free assay |  |  | 0.5 µM | remaining signal | 96.4%
CS(=O)(=O)N1CCCC(NC(=O)[C@H](CCC2CCCCC2)NC(=O)c2ccc(CNc3ncnc4c3nnn4-c3ccccc3)cc2)C1 (stereo partly drawn) | cell-free assay |  | competition with immobilised ligand | 0.1 µM | remaining binding | 100%
Cn1cnc(Br)c1C1=CN(c2ncnc3[nH]cnc23)CCS1 | enzyme activity | inhibitor | radiometric | 2 µM | inhibition | 86.6%
Cc1ccc(NC(=O)c2ccc(CN3CCN(C)CC3)cc2)cc1Nc1nc(-c2cccnc2)cs1 | cell-free assay |  |  | 0.5 µM | remaining signal | 94%
O=c1nc(-c2ccccn2)sc2ccccc12 | binding |  | competition with immobilised ligand | 1 µM | remaining binding | 100%
